Each structure is given as a SMILES string. ≈ marks a conversion by molar mass, not a printed value. Calls of active or inactive are those of the source. The rule behind the calls is not given here.

Here are results for 17 compounds from ChEMBL document CHEMBL3865810, “4-Aminoquinoline derivatives: Synthesis, in vitro and in vivo antiplasmodial activity against chloroquine-resistant parasites” (Eur J Med Chem, 2016).

A short description of data set [1]: Cytotoxicity against human HuH7 cells after 72 hrs by MTT assay. The data set is classed as toxicity, cell-based, Huh-7. An outline of the steps:
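Huh-7 human hepatocellular carcinoma cells, 4 × 10^3 per well in DMEM with 10% FBS and 1% penicillin-streptomycin-glutamine. Exposed to eight 2-fold dilutions spanning 100 to 0.78 µg/mL for 72 h. MTT added for 2-4 h, then detergent solubilization for 2 h in the dark at room temperature; absorbance read at 570 nm. CC50 is the mean of at least two experiments run in duplicate.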

For another data set, the system named is Plasmodium falciparum. Nature of the data set: Antiplasmodial activity against erythrocytic stage of chloroquine/pyrimethamine/cycloguanil resistant-Plasmodium falciparum FCR3 after 48 hrs by [3H]-hypoxanthine incorporation assay. The data set is classed as functional. The settings on record: FCR-3/Gambia. Summed up: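 FCR3 P. falciparum, resistant to CQ (100 ng/mL) and pyrimethamine (15 nM), was synchronized to rings and grown at 1% parasitemia and 2% haematocrit in group O erythrocytes. Medium was RPMI 1640 with Albumax II, at 37 °C under 2% O2/5.5% CO2. Cells were exposed for 48 h to serial dilutions from 0.05 to 2x10^-6 mg/ml. Read-out was [3H]-hypoxanthine incorporation, in triplicate, two independent assays. IC50 came from dose-response curves.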

Data set [2] deals with Plasmodium berghei. Nature of the data set: Antiplasmodial activity against erythrocytic stage of chloroquine-resistant Plasmodium berghei ANKA infected in BALB/c mouse assessed as inhibition of parasitemia at 5 mg/kg/day, ip administered 3 hrs post infection for 4 days by Giemsa staining based microscopic assay relative to control. It is filed as functional. An outline of the steps:
(§1)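 Peters' four-day suppressive test. Male naïve BALB/c mice, 25 ± 5 g, 4-5 weeks old, 5 per group, were infected ip on day 0 with 2x10^7 P. berghei ANKA parasitized erythrocytes. Dosing was ip from 2 mg/ml stocks in 10% DMSO, first given 1-3 h post-infection and repeated on days 1-3. Saline went to controls. On day 4, parasitemia was counted on Giemsa tail smears and activity = 100 − (treated/control mean parasitemia)×100.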

For data set [3], the system named is Plasmodium berghei. Nature of the data set: Antiplasmodial activity against erythrocytic stage of chloroquine-resistant Plasmodium berghei ANKA infected in BALB/c mouse assessed as inhibition of parasitemia at 1 mg/kg/day, ip administered 3 hrs post infection for 4 days by Giemsa staining based microscopic assay relative to control. It is filed as functional. An outline of the steps:
as §1

The test system of data set [4] is Plasmodium berghei. Put plainly: Antiplasmodial activity against erythrocytic stage of chloroquine-resistant Plasmodium berghei ANKA infected in BALB/c mouse assessed as inhibition of parasitemia at 0.1 mg/kg/day, ip administered 3 hrs post infection for 4 days by Giemsa staining based microscopic assay relative to control. The data set is classed as functional. An outline of the steps:
as §1

Data set [5] relates to Plasmodium berghei. Nature of the data set: Antiplasmodial activity against erythrocytic stage of chloroquine-resistant Plasmodium berghei ANKA infected in ip dosed BALB/c mouse assessed as reduction in parasitemia administered 3 hrs post infection for 4 days by Giemsa staining based microscopic assay. It is filed as functional. An outline of the steps: as §1
Data set [6] concerns Plasmodium berghei. Put plainly: Antiplasmodial activity against erythrocytic stage of chloroquine-resistant Plasmodium berghei ANKA infected in BALB/c mouse assessed as inhibition of parasitemia at 10 mg/kg/day, ip administered 3 hrs post infection for 4 days by Giemsa staining based microscopic assay relative to control. It is filed as functional. An outline of the steps:
as §1

Data set [7] in a line: Toxicity in ip dosed BALB/c mouse assessed as mortality measured up to7 days. It is filed as organism-based. To be noted: in vivo. Summed up: (§2)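 For the LD50 test, BALB/c mice were given single ip doses of 50, 100, 200, 500, 600, 800 or 1000 mg/kg BW and observed for mortality over 7 days.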
For data set [8], the system named is Plasmodium berghei. Put plainly: Antiplasmodial activity against erythrocytic stage of chloroquine-resistant Plasmodium berghei ANKA infected in BALB/c mouse assessed as mean survival time at 0.1 to 10 mg/kg/day, ip administered 1 to 3 hrs post infection qd measured on day 4 post last dose by giemsa staining-based microscopic analysis. The data set is classed as functional, organism-based. An outline of the steps:
(§3)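 BALB/c mice, 5 per group, were infected ip with 2x10^7 P. berghei ANKA parasitized erythrocytes. They were dosed ip at 0.1, 1, 5 or 10 mg/kg/day from 2 mg/ml stocks in 10% DMSO, starting 1-3 h post-infection, once daily on days 0-3. Saline went to controls. Groups were compared by Kaplan-Meier with a log-rank (Mantel-Cox) test.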

Data set [9] concerns Mus musculus. Put plainly: Toxicity in BALB/c mouse assessed as mortality at 500 mg/kg, ip measured up to 7 days. The data set is classed as organism-based. To be noted: in vivo, 168 h. Summed up: as §2
For data set [10], the system named is Mus musculus. Nature of the data set: Toxicity in BALB/c mouse assessed as mortality at 1000 mg/kg, ip measured up to 7 days. It is filed as organism-based. The settings on record: in vivo, 168 h. An outline of the steps:
as §2

Data set [11] relates to Mus musculus. Nature of the data set: Toxicity in BALB/c mouse infected with erythrocytic stage of chloroquine-resistant Plasmodium berghei ANKA assessed as weight loss at 0.1 to 10 mg/kg/day, ip administered 3 hrs post infection for 4 days. The data set is classed as organism-based. To be noted: in vivo.
The subject of data set [12] is Plasmodium berghei. Nature of the data set: Antiplasmodial activity against erythrocytic stage of chloroquine-resistant Plasmodium berghei ANKA infected in ip dosed BALB/c mouse assessed as increase in mouse survival time administered once daily 3 hrs post infection for 4 consecutive days by Giemsa staining based microscopic assay. The data set is classed as functional, organism-based. An outline of the steps: as §3

Data set [13] in a line: Therapeutic index, ratio of LD50 for BALB/c mouse to ED50 for erythrocytic stage of chloroquine-resistant Plasmodium berghei ANKA infected in BALB/c mouse. To be noted: read-out: Ratio LD50/ED50. An outline of the steps: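 TI = LD50/ED50. LD50 was taken from BALB/c mice dosed ip at 50-1000 mg/kg and observed for 7 days. ED50 came from the P. berghei ANKA four-day suppressive test with ip dosing.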

As a reminder, the CC50 is the concentration at which the toxic effect on the cells reaches its halfway point. As usually defined, the IC50 is the concentration at which inhibition is half-maximal. The low end stands for greater potency in that assay, the high end for weaker potency in that assay. The compound `Cc1ccc(Nc2ccnc3cc(Cl)ccc23)c(C)c1` showed a CC50 at 72 h in [1] greater than 100 µg/mL. For the same compound, the IC50 in the data set with Plasmodium falciparum turned out to be 0.4 µg/mL (≈ 1.41 µM).
For `Cc1cccc(C)c1Nc1ccnc2cc(Cl)ccc12`, in that order: greater than 100 µg/mL and 0.046 µg/mL (≈ 0.163 µM).
The inhibition in vivo is the relative decrease from the control value, in per cent. Usually ED50 stands for the dose that gives a 50% effect, or the effect in half of the subjects. Consider `CCN(CC)Cc1cc(Nc2ccnc3cc(Cl)ccc23)ccc1O` [AMODIAQUINE], for which, in the data set on Plasmodium berghei [2], the inhibition in vivo at 5 mg/kg/day came to 67.1%. In addition, the inhibition in vivo at 1 mg/kg/day in the data set on Plasmodium berghei [3] worked out at 48.2%. The inhibition in vivo at 0.1 mg/kg/day in the data set on Plasmodium berghei [4] came out at 28%. Besides, the median effective dose (ED50) in the data set with Plasmodium berghei [5] turned out to be 1.19 mg/kg. Moreover, in the data set with Plasmodium berghei [6], the inhibition in vivo at 10 mg/kg/day turned out to be 94.1%.
With `Cc1cccc(Nc2ccnc3cc(Cl)ccc23)c1C`, in data set [1], the CC50 at 72 h is greater than 100 µg/mL. The compound further came in with an IC50 in the data set with Plasmodium falciparum of 0.036 µg/mL (≈ 0.127 µM).
What is called LD50 is the dose at which mortality reaches 50%. Turning to `COc1ccc(OC)c(Nc2ccnc3cc(Cl)ccc23)c1`, the LD50 at 7 days in data set [7] was found to be 800 mg/kg. Also, the inhibition in vivo at 5 mg/kg/day in the data set on Plasmodium berghei [2] worked out at 58.1%. This compound also displayed a CC50 at 72 h in data set [1] greater than 100 µg/mL. Besides, in the data set with Plasmodium falciparum, the IC50 turned out to be 0.022 µg/mL (≈ 0.0699 µM). The inhibition in vivo at 1 mg/kg/day with Plasmodium berghei [3] came to 21.7%. Further, the inhibition in vivo at 0.1 mg/kg/day with Plasmodium berghei [4] is 12%. The result with Plasmodium berghei [8] was Active. For the same compound, the Activity entry in the data set with Mus musculus [9] is “Non-Toxic”; in the data set with Mus musculus [10], “Toxic”; in the data set with Mus musculus [11] it was “Non-Toxic”; in the data set on Plasmodium berghei [12] it was “Dose-dependent effect”. Moreover, the ED50 with Plasmodium berghei [5] worked out at 2.23 mg/kg. In addition, the inhibition in vivo at 10 mg/kg/day in the data set with Plasmodium berghei [6] was found to be 93.4%. Moreover, the selectivity ratio in [13] amounted to 359.
For the compound `Fc1ccc(Nc2ccnc3cc(Cl)ccc23)c(F)c1`, in data set [1], the CC50 at 72 h is greater than 100 µg/mL. The compound also gave an IC50 with Plasmodium falciparum of 0.045 µg/mL (≈ 0.155 µM).
In the same order, the values of `Clc1ccc2c(Nc3ccccc3Br)ccnc2c1` are greater than 100 µg/mL and 0.17 µg/mL (≈ 0.51 µM).
The compound `Cc1ccc(C)c(Nc2ccnc3cc(Cl)ccc23)c1` showed a CC50 at 72 h in data set [1] greater than 100 µg/mL. In the data set with Plasmodium falciparum, it took 0.46 µg/mL (≈ 1.63 µM) to reach half-maximal inhibition (IC50).
In the same order, the values of `Cc1cc(F)ccc1Nc1ccnc2cc(Cl)ccc12` are greater than 100 µg/mL and 0.076 µg/mL (≈ 0.265 µM).
With `Cc1ccc(Nc2ccnc3cc(Cl)ccc23)cc1C`, the CC50 at 72 h in data set [1] was greater than 100 µg/mL. Further, in the data set on Plasmodium falciparum, the IC50 came out at 0.16 µg/mL (≈ 0.566 µM).
For `Fc1cccc(Nc2ccnc3cc(Cl)ccc23)c1`, in that order: greater than 100 µg/mL and 0.098 µg/mL (≈ 0.359 µM).
In turn, `Clc1ccc(Cl)c(Nc2ccnc3cc(Cl)ccc23)c1` gave a CC50 at 72 h in [1] greater than 100 µg/mL. For the same compound, inhibition in the data set with Plasmodium falciparum was half-maximal at 0.056 µg/mL (≈ 0.173 µM) (IC50).
Take `COc1cc(Nc2ccnc3cc(Cl)ccc23)cc(OC)c1OC`: the CC50 at 72 h in [1] is greater than 100 µg/mL. Besides, in the data set on Plasmodium falciparum, the IC50 turned out to be 0.64 µg/mL (≈ 1.86 µM).
As to `Fc1ccc(Nc2ccnc3cc(Cl)ccc23)cc1`, the LD50 at 7 days in data set [7] was found to be 800 mg/kg. For the same compound, the inhibition in vivo at 5 mg/kg/day in the data set with Plasmodium berghei [2] came to 54.2%. Further, the CC50 at 72 h in data set [1] is greater than 100 µg/mL. In the data set on Plasmodium falciparum, this compound had an IC50 of 0.029 µg/mL (≈ 0.106 µM). The inhibition in vivo at 1 mg/kg/day in the data set with Plasmodium berghei [3] stood at 32%. The inhibition in vivo at 0.1 mg/kg/day in the data set on Plasmodium berghei [4] is 21.6%. Further, the outcome in the data set on Plasmodium berghei [8] was Active. In addition, the Activity entry with Mus musculus [9] was “Non-Toxic”; in the data set with Mus musculus [10], “Toxic”; in the data set on Mus musculus [11], “Non-Toxic”; in the data set with Plasmodium berghei [12], “Dose-dependent effect”. Also, the ED50 in the data set with Plasmodium berghei [5] came out at 2.06 mg/kg. For the same compound, the inhibition in vivo at 10 mg/kg/day in the data set on Plasmodium berghei [6] worked out at 79.1%. In addition, the selectivity ratio in [13] is 388.
Compound `Fc1ccc(Nc2ccnc3cc(Cl)ccc23)c(Cl)c1` showed a CC50 at 72 h in [1] greater than 100 µg/mL. In addition, the midpoint of inhibition in the data set with Plasmodium falciparum, the IC50, lay at 0.065 µg/mL (≈ 0.212 µM).
For `Fc1ccc(Nc2ccnc3cc(Cl)ccc23)cc1Cl`, in that order: greater than 100 µg/mL and 1.9 µg/mL (≈ 6.19 µM).
In the same order, the values of `Clc1ccc(Nc2ccnc3cc(Cl)ccc23)c(Cl)c1` are greater than 100 µg/mL and 0.76 µg/mL (≈ 2.35 µM).
